Several values for one entry are separate records, joined by “and”; a condition that tells them apart may be missing. Equal entries are not always repeated. Where two headings read alike, the source gives them in different places.
Columns and labels:
rTAAR1(M6.55T) = rTAAR1(M6.55T) (Rattus norvegicus, UniProt Q923Y9, M268T); test: cAMP agonist activity assay, rTAAR1; format: cell-based
rTAAR1(A5.42T) = rTAAR1(A5.42T) (Rattus norvegicus, UniProt Q923Y9, A193T); test: cAMP agonist activity assay, rTAAR1; format: cell-based
Sequence of rTAAR1(A5.42T) (Q923Y9 whole entry A193T): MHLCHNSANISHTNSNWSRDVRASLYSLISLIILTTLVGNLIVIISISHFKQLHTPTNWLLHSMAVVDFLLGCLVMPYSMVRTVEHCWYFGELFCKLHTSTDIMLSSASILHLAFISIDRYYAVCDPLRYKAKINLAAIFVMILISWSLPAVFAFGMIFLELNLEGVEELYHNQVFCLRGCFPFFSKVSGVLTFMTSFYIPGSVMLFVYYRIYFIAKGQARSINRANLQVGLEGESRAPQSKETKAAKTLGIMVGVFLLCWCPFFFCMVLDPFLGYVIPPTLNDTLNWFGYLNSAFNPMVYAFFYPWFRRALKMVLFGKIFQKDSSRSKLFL
Procedure, shortened: (§1)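 Site-directed TAAR1 mutants were stably expressed in HEK293 cells (transfected, selected with G418). cAMP was measured with a HitHunter cAMP XS kit over concentration-response curves. Responses were expressed relative to the reference agonist at 10 μM (set as 100%). EC50 and Emax were obtained by curve fitting, averaged over N independent triplicate experiments, with SEM.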

rTAAR1(A5.42L) = rTAAR1(A5.42L) (Rattus norvegicus, UniProt Q923Y9, A193L); test: cAMP agonist activity assay, rTAAR1; format: cell-based; details: for decrease in potency versus wild type: rTAAR1(A5.42L)
Sequence of rTAAR1(A5.42L) (Q923Y9 whole entry A193L): as the sequence (Q923Y9 whole entry A193T) above, with T193L counted along it
Procedure, shortened: as §1

rTAAR1(A5.42I) = rTAAR1(A5.42I) (Rattus norvegicus, UniProt Q923Y9, A193I); test: cAMP agonist activity assay, rTAAR1; format: cell-based; details: for decrease in potency versus wild type: rTAAR1(A5.42I)
Sequence of rTAAR1(A5.42I) (Q923Y9 whole entry A193I): as the sequence (Q923Y9 whole entry A193T) above, with T193I counted along it
Procedure, shortened: as §1

[1] = biological target: rTAAR1 (wild type rat TAAR1) (Rattus norvegicus, UniProt Q923Y9); test: In vitro cAMP agonist activity assay; format: cell-based
Sequence of rTAAR1 (wild type rat TAAR1) (Q923Y9 whole entry): as the sequence (Q923Y9 whole entry A193T) above, with T193A counted along it

mTAAR1(T6.55M/Y7.39N) = mTAAR1(T6.55M/Y7.39N) (Mus musculus, UniProt Q923Y8, T268M/Y287N); test: cAMP agonist activity assay, mTAAR1; format: cell-based
Sequence of mTAAR1(T6.55M/Y7.39N) (Q923Y8 whole entry T268M/Y287N): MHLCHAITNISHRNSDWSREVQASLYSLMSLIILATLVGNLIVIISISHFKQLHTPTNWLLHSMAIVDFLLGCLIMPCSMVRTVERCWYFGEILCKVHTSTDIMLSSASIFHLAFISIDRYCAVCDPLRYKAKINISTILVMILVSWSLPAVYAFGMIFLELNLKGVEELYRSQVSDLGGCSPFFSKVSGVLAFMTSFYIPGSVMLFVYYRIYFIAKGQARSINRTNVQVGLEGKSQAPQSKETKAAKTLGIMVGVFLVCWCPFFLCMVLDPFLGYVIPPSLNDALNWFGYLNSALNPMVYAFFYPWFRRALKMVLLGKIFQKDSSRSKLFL

mTAAR1(Y7.39N) = mTAAR1(Y7.39N) (Mus musculus, UniProt Q923Y8, Y287N); test: cAMP agonist activity assay, mTAAR1; format: cell-based
Sequence of mTAAR1(Y7.39N) (Q923Y8 whole entry Y287N): as the sequence (Q923Y8 whole entry T268M/Y287N) above, with M268T counted along it

[2] = biological target: T1, mTAAR1 (wild type mouse TAAR1) (Mus musculus, UniProt Q923Y8); test: In vitro cAMP agonist activity assay, wild type mTAAR1; format: cell-based
T1 sequence (Q923Y8 whole entry): as the sequence (Q923Y8 whole entry T268M/Y287N) above, with M268T, N287Y counted along it

rTAAR1(N7.39Y) = rTAAR1(N7.39Y) (Rattus norvegicus, UniProt Q923Y9, N287Y); test: cAMP agonist activity assay, rTAAR1; format: cell-based
Sequence of rTAAR1(N7.39Y) (Q923Y9 whole entry N287Y): as the sequence (Q923Y9 whole entry A193T) above, with T193A, N287Y counted along it

mTAAR1(Y4.56F) = mTAAR1(Y4.56F) (Mus musculus, UniProt Q923Y8, Y153F); test: cAMP agonist activity assay, mTAAR1; format: cell-based; details: for increase in potency versus wild type: mTAAR1(Y4.56F)
Sequence of mTAAR1(Y4.56F) (Q923Y8 whole entry Y153F): as the sequence (Q923Y8 whole entry T268M/Y287N) above, with Y153F, M268T, N287Y counted along it
Procedure, shortened: as §1

mTAAR1(T6.55M) = mTAAR1(T6.55M) (Mus musculus, UniProt Q923Y8, T268M); test: cAMP agonist activity assay, mTAAR1; format: cell-based
Sequence of mTAAR1(T6.55M) (Q923Y8 whole entry T268M): as the sequence (Q923Y8 whole entry T268M/Y287N) above, with N287Y counted along it

[3] = biological target: T1, mTAAR1 (wild type mouse TAAR1); details: wild type receptors; cited from earlier work
rTAAR1(M6.55T/N7.39Y) = rTAAR1(M6.55T/N7.39Y) (Rattus norvegicus, UniProt Q923Y9, M268T/N287Y); test: cAMP agonist activity assay, rTAAR1; format: cell-based
Sequence of rTAAR1(M6.55T/N7.39Y) (Q923Y9 whole entry M268T/N287Y): as the sequence (Q923Y9 whole entry A193T) above, with T193A, M268T, N287Y counted along it

rTAAR1(F4.56Y) = rTAAR1(F4.56Y) (Rattus norvegicus, UniProt Q923Y9, F153Y); test: cAMP agonist activity assay, rTAAR1; format: cell-based
Sequence of rTAAR1(F4.56Y) (Q923Y9 whole entry F153Y): as the sequence (Q923Y9 whole entry A193T) above, with F153Y, T193A counted along it
Procedure, shortened: as §1

Sequence of rTAAR1(M6.55T) (Q923Y9 whole entry M268T): as the sequence (Q923Y9 whole entry A193T) above, with T193A, M268T counted along it

With NCCc1ccc(Oc2ccc(O)cc2)c(I)c1 [Compound 1, 3-Iodothyronamine] the EC50 (rTAAR1(M6.55T); read-out: EC50 ± SEM) was 129 ± 43 nM, the “Emax ± SEM” value (rTAAR1(M6.55T); relative to 1) was 100 ±0% and the “fold less potent versus wild type” value (rTAAR1(A5.42T); rTAAR1(A5.42T)) was 3 fold. For the same compound, the “Emax ± SEM” value (rTAAR1(A5.42T); rTAAR1 A5.42T, relative to 1) was 100 ± 0%, the EC50 (rTAAR1(A5.42T); read-out: EC50 ± SEM, rTAAR1 A5.42T) was 88 ± 13 nM and the “decrease in potency versus wild type” value (rTAAR1(A5.42L)) was 2 fold. For the same compound, the “Emax ± SEM” value (rTAAR1(A5.42L); rTAAR1 A5.42L (Table 3a), relative to 1) was 100 ± 0%, the EC50 (rTAAR1(A5.42L); read-out: EC50 ± SEM, rTAAR1 A5.42L (Table 3a)) was 58 ± 16 nM and the “decrease in potency versus wild type” value (rTAAR1(A5.42I)) was 3 fold. The “Emax ± SEM” value (rTAAR1(A5.42I); rTAAR1 A5.42I (Table 3a), relative to 1) was 100 ± 0%, the EC50 (rTAAR1(A5.42I); read-out: EC50 ± SEM, rTAAR1 A5.42I (Table 3a)) was 108 ± 14 nM and the EC50 ([1]; read-out: EC50 ± SEM, wild type rTAAR1, HEK293 cells, cAMP) was 33 ± 3 nM. For the same compound, the “Emax ± SEM” value ([1]; wild type rTAAR1, Emax = 100 % is the activity of 1 at 10 mM (so in the source)) was 100± 0%, the “rTAAR1 selectivity: fold more potent for rTAAR1 compared to mTAAR1” value ([1]; wild type receptors) was ~ 10 fold and 7–10 fold and the EC50 (mTAAR1(T6.55M/Y7.39N); read-out: EC50 ± SEM) was 208 ± 60 nM. For the same compound, the “Emax ± SEM” value (mTAAR1(T6.55M/Y7.39N); relative to 1) was 100 ± 0%, the EC50 (mTAAR1(Y7.39N); read-out: EC50 ± SEM) was 251 ± 43 nM and the “Emax ± SEM” value (mTAAR1(Y7.39N); relative to 1) was 100 ± 0%. For the same compound, the EC50 ([2]; read-out: EC50 ± SEM, wild type mTAAR1, HEK293 cells, cAMP) was 314 ± 43 nM, the “improvement of potency at mTAAR1 on eliminating the β-phenyl ring of 2, 5 and 7” value ([2]; wild type mTAAR1) was 24- to 32 fold and the “Emax ± SEM” value ([2]; wild type mTAAR1, Emax = 100 % is the activity of 1 at 10 mM (so in the source)) was 100 ± 0%. The EC50 (rTAAR1(N7.39Y); read-out: EC50 ± SEM) was 135 nM, the “Emax ± SEM” value (rTAAR1(N7.39Y); relative to 1) was 100% and the “increase in potency versus wild type” value (mTAAR1(Y4.56F)) was 5 fold. The EC50 (mTAAR1(T6.55M); read-out: EC50 ± SEM) was 1420 ± 592 nM, the “Emax ± SEM” value (mTAAR1(T6.55M); relative to 1) was 100 ± 0% and the “fold less potent for mTAAR1 compared to rTAAR1” value [3] was 7 to 10 fold. For the same compound, the EC50 (rTAAR1(M6.55T/N7.39Y); read-out: EC50 ± SEM) was 90 nM and the “Emax ± SEM” value (rTAAR1(M6.55T/N7.39Y); relative to 1) was 100%.
With NCCc1ccc(O)cc1 [Tyramine, tyramine] the EC50 (rTAAR1(A5.42T)) was greater than 10000 nM, the “fold less potent versus wild type” value (rTAAR1(A5.42T); rTAAR1(A5.42T)) was 154 fold and the “less efficacious than wild type” value (rTAAR1(A5.42T); rTAAR1(A5.42T)) was 50%. For the same compound, the Emax (rTAAR1(A5.42T); read-out: Emax ± SEM) was 69 ± 5%, the EC50 (rTAAR1(A5.42L)) was roughly 2000 nM and the “decrease in potency versus wild type” value (rTAAR1(A5.42L)) was 31 fold. The Emax (rTAAR1(A5.42L); read-out: Emax ± SEM) was 102 ± 18%, the EC50 (rTAAR1(A5.42I)) was greater than 10000 nM and the “decrease in potency versus wild type” value (rTAAR1(A5.42I)) was 154 fold. The Emax (rTAAR1(A5.42I); read-out: Emax ± SEM) was 49 ± 7%, the EC50 [1] was 65 ± 1 nM and the Emax ([1]; read-out: Emax ± SEM) was 119 ± 7%. It also gave an EC50 (rTAAR1(F4.56Y)) of 54 ± 11 nM, an Emax (rTAAR1(F4.56Y); read-out: Emax ± SEM) of 108 ± 6% and an EC50 [2] of 271 ± 52 nM. The Emax ([2]; read-out: Emax ± SEM) was 110 ± 2%, the EC50 (mTAAR1(Y4.56F)) was 40 ± 13 nM and the “increase in potency versus wild type” value (mTAAR1(Y4.56F)) was 7 fold. The Emax (mTAAR1(Y4.56F); read-out: Emax ± SEM) was 118 ± 8% and the “fold less potent for mTAAR1 compared to rTAAR1” value [3] was 7 to 10 fold.
